NF-kB expr up: compounds increasing NF-kB expression in human neuronal cells; NF-kB reporter expression; hits give high values; fold change at 12.5 µM; actives 1.6% (n = 190,000); in the data active = fold change above about 3.3
STAT3 inh: inhibitors of IL-6 induced STAT3 signaling; U3A cells, IL-6 STAT3-luciferase reporter, luminescence; host cell line lacks STAT1; inhibition, % at 5.5 µM; actives 0.89% (n = 190,000); AID 862;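 active = inhibition above the mean inhibition across all screened compounds plus 3 SD, cut at about 44% in these data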
STAT3 act-1: activators of IL-6 induced STAT3 signaling; U3A cells, IL-6 STAT3-luciferase reporter, luminescence; 100% = signal with IL-6 EC80 alone; activation (% of control), % at 5.6 µM; actives 0.91% (n = 190,000); AID 871;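 active = activation above the screen-wide mean of compound activation plus 3 SD, cut at about 130% in these data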
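system = STAT3-luciferase reporter U3A cells | reagent = IL-6 stimulus at 33 ng/mL final | timing = 1 h compound pre-exposure, 6 h IL-6 stimulation, 37 °C | measured by = luminescence | evaluation = % activation versus median of IL-6-stimulated wells | control set = IL-6-only wells as 100% reference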
STAT1 inh-1: STAT1 signaling inhibition | actives 0.35% (n = 200,000) | NIH 3T3 STAT1-luciferase reporter, IFN-gamma, luminescence | inhibition, % at 5.5 µM;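 active = inhibition above a set limit, the mean inhibition across all tested compounds plus 3 SD, cut at about 34% in these data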
STAT1 act-1: increases IFN-gamma driven STAT1 reporter signal | actives 2.6% (n = 200,000) | NIH 3T3 STAT1-luciferase reporter, luminescence; 100% = IFN-gamma alone, no compound | activation (% of control), % at 5.5 µM | AID 932;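 active = activation above the screen-wide mean activation plus 3 SD, cut at about 130% in these data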
APP 5'UTR act: APP 5'UTR luciferase reporter activation | activation, % at 2 µM | AID 1276 | SH-SY5Y APP 5'UTR luciferase reporter, luminescence; zero percent = DMSO vehicle wells | actives 1% (n = 190,000);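 active = activation above a set limit, based on mean plus 3 SD of controls, cut at about 140% in these data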
STAT3 act-2: confirmation of STAT3 signaling activators | shares compounds with STAT3 act-1 | U3A STAT3-luciferase reporter, IL-6 potentiation, luminescence; U3A cells lack STAT1; 100 means same as IL-6 alone | potentiation (% of control), % at 5.7 µM | actives 64% (n = 1,200);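 active = percent activation of the STAT3 luciferase reporter above a set limit taken from the earlier primary screen, cut at about 130% in these data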
NFkB act 2: counter-screen for STAT3 activators: NF-kappaB activation | shares compounds with STAT3 act-1 | human cells, NF-kappaB reporter activation | activation (% of control), % at 5.7 µM | actives 11% (n = 1,200) | AID 1309; in the data active = activation above about 120%;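 also: reporter induced by TNF-alpha stimulation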
STAT1 act-2: STAT1 activation in STAT3 activator counter-screen. actives 13% (n = 1,200). NIH 3T3 STAT1-luciferase reporter, IFN-gamma, luminescence. activation (% of control), % at 5.7 µM. shares compounds with STAT3 act-1;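 active = activation above the solvent-only control well mean plus 3 SD, set per screening run, cut at about 120% in these data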
STAT1 inh-2: STAT1 inhibition, confirmation assay; inhibition, % at 5.5 µM; actives 55% (n = 200); AID 1263; shares compounds with STAT1 inh-1; NIH 3T3 STAT1-luciferase reporter, IFN-gamma, luminescence;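 active = triplicate mean inhibition exceeding the hit cutoff computed for the primary STAT1 screen, cut at about 35% in these data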
NFkB inh STAT1ct: inhibits NF-kappaB, counter-screen to STAT1 inhibitors. shares compounds with STAT1 inh-1. HEK293T NF-kB luciferase reporter, TNF-alpha induced, luminescence. inhibition, % at 5.7 µM. actives 30% (n = 200). AID 1303;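 active = inhibition above the mean of solvent-only control wells plus 3 SD of those wells, cut at about 15% in these data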
STAT3 inh 2: counter-screen for STAT1 inhibitors: STAT3 inhibition | shares compounds with STAT1 inh-1 | U3A cells, IL-6 STAT3 luciferase reporter, luminescence; cells lacking STAT1 | inhibition, % at 5.7 µM | actives 20% (n = 200);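 active = inhibition above the mean of solvent-only control wells plus 3 SD, set per campaign, cut at about 25% in these data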
Each line names hits and unclear results; the compound was inactive in the other large screens (follow-up assays come after a bar, where shown). In the library only some 4.9% were active in any assay of this set; here they are far more common.

Cc1ccc(-c2csc3ncnc(Sc4nnc(CN5CCCCCC5=O)o4)c23)cc1	STAT1 inh-1 44 | STAT1 inh-2 56 | NFkB inh STAT1ct inactive | STAT3 inh 2 inactive
Cc1cc(C)n(-c2nc(C)nc3c2cnn3-c2ccccc2)n1	STAT3 act-1 155.3 | STAT3 act-2 150.7 | NFkB act 2 inactive | STAT1 act-2 inactive
Cc1cc(C(=O)NCCc2ccccc2)c2cc(F)ccc2n1	none
Cc1ccc(C2C(C(=O)c3cccs3)=C(O)C(=O)N2c2nnc(C)s2)cc1 (configuration not stated)	none
COc1cc(/C=N/n2nnnc2Nc2ccccc2)cc(OC)c1OC	none
N#C/C(=C\c1ccco1)Sc1nc2ccccc2s1	STAT3 act-1 138 | STAT3 act-2 inactive | NFkB act 2 inactive | STAT1 act-2 inactive
Cc1ccc(/C=C2/SC(=S)N(CCCC(=O)Nc3ccc(O)cc3)C2=O)cc1	STAT1 inh-1 40 | STAT1 inh-2 39 | NFkB inh STAT1ct 54 | STAT3 inh 2 inactive
COCCCn1c(SCc2nnc(-c3ccccc3)o2)nc2sc3c(c2c1=O)CCC3	none
N#CC1=C(N)Oc2n[nH]c(-c3cccs3)c2C1c1cccs1 (configuration not stated)	STAT3 act-1 176 | STAT3 act-2 inactive | NFkB act 2 inactive | STAT1 act-2 inactive
O=C(N/N=C/c1ccccc1OCC(=O)N1CCCC1)C(=O)Nc1ccccc1F	none
c1ccc(CN2CCN(c3ncnc4c3[nH]c3ccccc34)CC2)cc1	STAT1 inh-1 41 | STAT1 inh-2 48 | NFkB inh STAT1ct 22 | STAT3 inh 2 inactive
CCOC(=O)c1c(C)oc2c1cc(O)c1ccccc12	NF-kB expr up 3.3, STAT3 act-1 145, APP 5'UTR act 172 | STAT3 act-2 152 | NFkB act 2 inactive | STAT1 act-2 inactive
Cc1ccc(N2C(=O)c3cccc4c(C(=O)O)ccc(c34)C2=O)cc1	none
COc1ccccc1N(C(C)=O)c1nc(C)cc(C)c1C#N	STAT3 act-1 165 | STAT3 act-2 152 | NFkB act 2 inactive | STAT1 act-2 inactive
Brc1cc2c(cc1/C=N/Nc1nc(N3CCOCC3)nc(N3CCOCC3)n1)OCO2	none
Cc1ccc2[nH]c3c(N4CCN(Cc5ccccc5)CC4)ncnc3c2c1	STAT1 inh-1 36 | STAT1 inh-2 40 | NFkB inh STAT1ct inactive | STAT3 inh 2 inactive
Cc1ccc(NC(=O)CN(C)CC(=O)Nc2ccccc2C(=O)Nc2ccccc2)cc1	STAT3 act-1 147 | STAT3 act-2 inactive | NFkB act 2 inactive | STAT1 act-2 inactive
CC(C)(C)c1csc(NC(=O)Cc2cccs2)n1	none
CC(=O)Nc1ccccc1NC(=O)c1ccccc1	none
CCCc1cc(=O)n2[nH]c(C)nc2n1	STAT3 act-1 153 | STAT3 act-2 inactive | NFkB act 2 inactive | STAT1 act-2 inactive
S=C(NCc1ccc(Cl)cc1)NN1CCOCC1	none
CCN(CC)S(=O)(=O)c1cccc(-c2nnc(SCc3nc4ccccc4s3)o2)c1	STAT3 act-1 139.2 | STAT3 act-2 inactive | NFkB act 2 inactive | STAT1 act-2 inactive
O=C(CN1CCC(NC(=O)c2ccco2)CC1)Nc1ccccc1[N+](=O)[O-]	STAT3 act-1 138 | STAT3 act-2 144 | NFkB act 2 inactive | STAT1 act-2 inactive
Cc1ccccc1OCC(=O)Nc1cccc2nsnc12	STAT3 act-1 150 | STAT3 act-2 inactive | NFkB act 2 inactive | STAT1 act-2 inactive
CC1=Nc2ccccc2N=C(NC(=O)c2ccccc2)C1c1ccc(Cl)cc1 (configuration not stated)	none
Cc1ccc2ncccc2c1NC(=S)NC(=O)c1ccccc1	STAT3 act-1 137 | STAT3 act-2 146 | NFkB act 2 inactive | STAT1 act-2 inactive
COc1ccc(-c2nc(CC(=O)O)cs2)cc1	none
CC1(C)C2CC=C(/C=N/NC(=S)Nc3cccnc3)C1C2 (configuration not stated)	none
CC(=O)c1cnc(-c2cccc(Cl)c2)s1	none
O=C(Cc1c[nH]c2ccccc12)Nc1nc2ccccc2[nH]1	STAT3 act-1 146 | STAT3 act-2 154 | NFkB act 2 inactive | STAT1 act-2 inactive
COc1cccc(N2CCN(c3ncnc4c3[nH]c3ccccc34)CC2C)c1 (configuration not stated)	STAT1 inh-1 35 | STAT1 inh-2 46 | NFkB inh STAT1ct 25 | STAT3 inh 2 37
CCOC(=O)CSc1nc(-c2ccccc2)nc2c1oc1ccccc12	STAT3 act-1 137 | STAT3 act-2 134 | NFkB act 2 inactive | STAT1 act-2 inactive
CCOC(=O)c1cccnc1SCc1cc(=O)n2ccccc2n1	STAT3 act-1 138 | STAT3 act-2 inactive | NFkB act 2 inactive | STAT1 act-2 inactive
CCOn1c(=O)c(-c2cc3ccccc3o2)[n+]([O-])c2ccccc21	STAT3 act-1 154.3 | STAT3 act-2 179.1 | NFkB act 2 128.2 | STAT1 act-2 157.6
COc1cccc(C(=O)Nc2cnn(C(C)C)c2)c1	none
CN(C)C(=O)c1ccc(N/C=C(\C=O)c2nc3ccccc3o2)cc1	STAT3 act-1 141.1 | STAT3 act-2 138.1 | NFkB act 2 inactive | STAT1 act-2 inactive
Cc1ccc(C(=O)C2CCNCC2)cc1	none
Cc1c(C#N)c2ccccc2n1CC(=O)O	STAT3 act-1 159 | STAT3 act-2 161 | NFkB act 2 inactive | STAT1 act-2 inactive

High-throughput results from PubChem.
